Format in all cases: functional, cell-based
What all share (settings): Homo sapiens

Assay [1] concerns CAKI-1. The assay is described as follows: Compound was evaluated for cytotoxicity against CAKI-1(renal) cell line.
Assay [2] concerns CCRF-CEM. Put plainly: Compound was evaluated for cytotoxicity against CCRF-CEM (leukemia) cell line. A digest of the protocol: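 Human leukemia CEM cells grown in culture and exposed to the nucleosides. In one set of runs the adenosine deaminase inhibitor 2′-deoxycoformycin was also present during the incubation.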
For assay [3], the system named is DLD-1. Put plainly: Compound was evaluated for cytotoxicity against DLD-1(colon) cell line.
Assay [4] relates to NCI-H23. The assay is described as follows: Compound was evaluated for cytotoxicity against NCI-H23 (lung) cell line.
For assay [5], the system named is SNB-7. The assay is described as follows: Compound was evaluated for cytotoxicity against SNB-7 (CNS) cell line.
Assay [6] relates to SK-MEL-28. The assay is described as follows: Compound was evaluated for cytotoxicity against SK-MEL-28 (melanoma) cell line.

The term IC50 denotes the concentration needed to halve the response being measured. Read a high IC50 as weaker potency. In the case of `Nc1nc(N)c2ncn(C3SC(CO)C(O)C3O)c2n1` (centres undefined), the concentration for half-maximal inhibition (IC50) in assay [1] was 20 µM; in assay [2], 0.34 µM; in assay [3], more than 25 µM; in assay [4], more than 25 µM; in assay [5], 1 µM; in assay [6] it was 0.34 µM.

`Nc1nc(F)nc2c1ncn2[C@H]1S[C@H](CO)[C@@H](O)[C@@H]1O`: the IC50 in assay [1] was 20 µM; in assay [2] it was more than 130 µM; in assay [3], more than 100 µM; in assay [4], more than 100 µM; in assay [5] it was more than 100 µM; in assay [6] it was more than 100 µM.

For the molecule `Nc1nc(F)nc2c1ncn2[C@@H]1S[C@H](CO)[C@@H](O)[C@@H]1O`, the IC50 in assay [1] is 10 µM; in assay [2], 30 µM; in assay [3], more than 90 µM; in assay [4], more than 90 µM; in assay [5], more than 90 µM; in assay [6], more than 90 µM.

Turning to `Nc1nc(O)c2ncn(C3SC(CO)C(O)C3O)c2n1` (centres undefined), the 50% inhibitory concentration (IC50) in assay [1] was 14 µM; in assay [2], 0.57 µM; in assay [3] it was more than 20 µM; in assay [4], more than 20 µM; in assay [5], 1.1 µM; in assay [6] it was 1.1 µM.

The values are drawn from ChEMBL document CHEMBL1131122, “Synthesis and biological activity of certain 4'-thio-D-arabinofuranosylpurine nucleosides” (J Med Chem, 1998).
